Experimental data taken from ChEMBL document CHEMBL4680184, “Simple amphiphilic α-hydrazido acids: Rational design, synthesis, and in vitro bioactivity profile of a novel class of potential antimicrobial compounds” (Eur J Med Chem, 2020).
Converted amounts (≈) assume the structure as drawn. The source made the active and inactive calls. The rule behind the calls is not given here.

Tests used:
[1] = test system: Staphylococcus aureus; experiment: Antibacterial activity against Staphylococcus aureus ATCC 29213; assay type: functional
In short: (§1)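 Broth microdilution per CLSI: strains grown 6 h in BHI broth, diluted in Mueller-Hinton II broth to 1 × 10^6 cfu/mL, mixed 1:1 with serial dilutions of compound in MHII (compounds dissolved in sterile water); aerobic incubation 37 °C, 24 h. MIC = lowest concentration with no visible growth. Tetracycline internal control; triplicate.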

[2] = test system: Staphylococcus aureus; experiment: Antibacterial activity against linezolid-methicillin-resistant Staphylococcus aureus AOUC 0915 assessed as inhibition of visible growth after 24 hrs by broth microdilution method; assay type: functional; in short: as §1
[3] = test system: Enterococcus faecalis; experiment: Antibacterial activity against Enterococcus faecalis ATCC 29212; assay type: functional
In short: (§2)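 Compounds dissolved in sterile water at the highest achievable concentration, then serially diluted in Mueller-Hinton II broth per CLSI broth microdilution. Strains grown 6 h in BHI, diluted in MHII to 1 × 10^6 cfu/mL final. Aerobic incubation 37 °C, 24 h; tetracycline internal control; bacteria-only growth controls. MIC = lowest concentration with no visible growth; triplicate.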

[4] = Hemolytic activity against human erythrocytes measured after 1 hr by microplate reader based spectrophotometric analysis; assay type: ADME, cell-based, Erythrocyte
In short: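 Heparinized fresh human blood washed three times in PBS pH 7.4 (1000 g, 10 min), resuspended ~20 vol %. Equal volume with 1:2 serial dilutions of compound in PBS, 1 h at 37 °C; PBS and 0.2 vol % Triton X-100 controls. Supernatant diluted 1:60, A350 read. HC50 from three- or four-parameter Hill fit; mean of three replicates.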

[5] = test system: Staphylococcus aureus; experiment: Antibacterial activity against Staphylococcus aureus ATCC 29213 assessed as inhibition of visible growth after 24 hrs by broth microdilution method; assay type: functional; in short: as §2
[6] = test system: Escherichia coli; experiment: Antibacterial activity against gentamicin-colistin-resistant Escherichia coli 288328 assessed as inhibition of visible growth after 24 hrs by broth microdilution method; assay type: functional; in short: as §1
[7] = test system: Enterococcus faecalis; experiment: Antibacterial activity against Enterococcus faecalis ATCC 29212 assessed as inhibition of visible growth after 24 hrs by broth microdilution method; assay type: functional; in short: as §2
[8] = test system: Staphylococcus aureus; experiment: Antibacterial activity against Staphylococcus aureus ATCC 29213 after preincubated with plasma for 6 hrs by broth microdilution method; assay type: functional, organism-based
[9] = test system: Enterococcus faecium; experiment: Antibacterial activity against Enterococcus faecium 135562 (35C) assessed as inhibition of visible growth after 24 hrs by broth microdilution method; assay type: functional; in short: as §2
[10] = test system: Escherichia coli; experiment: Antibacterial activity against Escherichia coli ATCC 25922 assessed as inhibition of visible growth after 24 hrs by broth microdilution method; assay type: functional; in short: as §2
[11] = Therapeutic index, ratio of HC50 for human erythrocytes to MIC for Staphylococcus aureus ATCC 29213; assay type: toxicity; details: read-out: TI
[12] = Retention time of the compound by RP-HPLC analysis; assay type: physicochemical
In short: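 RP-HPLC on C18 column (5 µm, 200 × 4.6 mm), 0.5 mL/min; hydrochlorides at 0.5–1 mg/mL in water:2-propanol 70:30, gradient to 10:90 over 40 min, then 20 min at 10:90. Adjusted retention time = instrumental retention time minus hold-up time.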

[13] = Therapeutic index, ratio of HC50 for human erythrocytes to MIC for linezolid-methicillin-resistant Staphylococcus aureus AOUC 0915; assay type: toxicity
In short: (§3)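 TI = HC50/MIC. HC50: washed heparinized human erythrocytes (~20 vol % in PBS pH 7.4) mixed 1:1 with 1:2 serial compound dilutions in PBS, 1 h at 37 °C; supernatant A350 read; PBS and 0.2 vol % Triton X-100 as 0 and 100% lysis; HC50 by Hill logistic regression, mean of three replicates.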

[14] = test system: Pseudomonas aeruginosa; experiment: Antibacterial activity against Pseudomonas aeruginosa ATCC 27853 assessed as inhibition of visible growth after 24 hrs by broth microdilution method; assay type: functional; in short: as §2
[15] = Therapeutic index, ratio of HC50 for human erythrocytes to MIC for gentamycin-colistin-resistant Escherichia coli 288328; assay type: toxicity; in short: as §3
[16] = Therapeutic index, ratio of HC50 for human erythrocytes to MIC for Escherichia coli ATCC 25922; assay type: toxicity; details: read-out: TI
[17] = test system: Pseudomonas aeruginosa; experiment: microbe, parasite or virus in culture; details: ATCC 27853
[18] = test system: Escherichia coli; experiment: Antibacterial activity against Escherichia coli ATCC 25922; assay type: functional; in short: as §1
[19] = test system: Cell membrane; experiment: Induction of inner membrane permeabilization in Escherichia coli ATCC 25922 assessed as increase in fluorescence intensity at 8 ug/ml measured every 1 sec for 10 mins by PI-probe based assay; assay type: subcellular; details: dose 8.0 µg/ml, in the assay text read “every 0.1 sec” for “every 1 sec”
In short: (§4)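 Same washed midlog E. coli suspension (PBS pH 7.2, 10^8 cells/mL, 25 °C after 15 min equilibration). Propidium iodide 15 µM working with compound at 8 µg/mL working. Fluorescence ex 535/em 617 nm every 0.1 s over 10 min; rate constant from exponential rise-to-maximum fit; controls without cells or compound.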

[20] = test system: Cell membrane; experiment: Induction of outer membrane permeabilization in Escherichia coli ATCC 25922 assessed as rate constant by measuring NPN uptake at 8 ug/ml measured every 1 sec for 10 mins; assay type: subcellular; details: dose 8.0 µg/ml, in the assay text read “every 0.1 sec” for “every 1 sec”
In short: (§5)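 Midlog E. coli (6 h growth, 10^8 cells/mL) washed, resuspended in PBS pH 7.2, held at 4 °C, used within 3 h; equilibrated 15 min at 25 °C. NPN 1 µM working plus compound 8 µg/mL working. Fluorescence ex 350/em 420 nm, read every 0.1 s for 10 min; rate constant from exponential rise-to-maximum fit; probe-only, buffer controls.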

[21] = test system: Cell membrane; experiment: Induction of inner membrane permeabilization in gentamycin-colistin resistant Escherichia coli 288328 assessed as rate constant by measuring PI uptake at 8 ug/ml […]; details: dose 8.0 µg/ml
[22] = test system: Cell membrane; experiment: Induction of outer membrane permeabilization in gentamycin-colistin resistant Escherichia coli 288328 assessed as rate constant by measuring NPN uptake at 8 ug/ml […]; details: dose 8.0 µg/ml
[23] = test system: Cell membrane; experiment: Induction of outer membrane permeabilization in Escherichia coli ATCC 25922 assessed as increase in fluorescence intensity at 8 ug/ml measured every 1 sec for 10 mins by NPN-probe based assay; assay type: subcellular; details: dose 8.0 µg/ml, in the assay text read “every 0.1 sec” for “every 1 sec”; in short: as §5
[24] = test system: Cell membrane; experiment: Induction of inner membrane permeabilization in Escherichia coli ATCC 25922 assessed as rate constant by measuring PI uptake at 8 ug/ml […]; details: dose 8.0 µg/ml
[25] = test system: Cell membrane; experiment: Induction of inner membrane permeabilization in gentamycin-colistin resistant Escherichia coli 288328 assessed as increase in fluorescence intensity at 8 ug/ml measured every 1 sec for 10 mins by PI-probe based assay; assay type: subcellular; details: dose 8.0 µg/ml, in the assay text read “every 0.1 sec” for “every 1 sec”; in short: as §4
[26] = test system: Cell membrane; experiment: Induction of outer membrane permeabilization in gentamycin-colistin resistant Escherichia coli 288328 assessed as increase in fluorescence intensity at 8 ug/ml measured every 1 sec for 10 mins by NPN-probe based assay; assay type: subcellular; details: dose 8.0 µg/ml, in the assay text read “every 0.1 sec” for “every 1 sec”; in short: as §5
[27] = Chemical stability of the compound in hydrochloride water at 1 ug/ml assessed as compound degradation after 8 weeks; assay type: physicochemical; details: buffer, 1344 h, at 1 µg/mL
[28] = Chemical stability of the compound in pH 7.4 phosphate buffered saline at 1 ug/ml assessed as compound degradation after 8 weeks; assay type: physicochemical; details: buffer, pH 7.4, 1344 h, at 1 µg/mL
[29] = Chemical stability of the compound in pH 1.5 hydrochloride solution at 1 ug/ml assessed as compound degradation after 8 weeks; assay type: physicochemical; details: buffer, pH 1.5, 1344 h, at 1 µg/mL
[30] = test system: Enterococcus faecium; experiment: Antibacterial activity against Enterococcus faecium ATCC 135562 by broth microdilution method; assay type: functional; in short: as §2
[31] = test system: Escherichia coli; experiment: Antibacterial activity against Escherichia coli ATCC 25922 by broth microdilution method
[32] = test system: Staphylococcus aureus; experiment: Antibacterial activity against Staphylococcus aureus ATCC 29213 by broth microdilution method; assay type: functional; in short: as §2

COc1cccc(OC)c1C(=O)N[C@@H]1C(=O)N2[C@@H]1SC(C)(C)[C@@H]2C(=O)O [METHICILLIN]
MIC [1]: 0.5 µg/mL (≈ 1.31 µM)
MIC [2]: > 1020 µg/mL
MIC [3]: > 16 µg/mL

CCCCCCCCCCCCNC(=O)CN(NC(=O)c1ccccc1)C(=O)CN.Cl
HC50 at 1 h [4]: 195 µg/mL
MIC [5]: 4 µg/mL
MIC [6]: 4 µg/mL
MIC [7]: 4 µg/mL
Activity [8]: Active
MIC [2]: 4 µg/mL
MIC [9]: 4 µg/mL
MIC [10]: 4 µg/mL
selectivity ratio [11]: 49
Retention_time [12]: 19.7 min
selectivity ratio [13]: 49
MIC [14]: 64 µg/mL
selectivity ratio [15]: 49
selectivity ratio [16]: 49

CN(C)[C@@H]1C(O)=C(C(N)=O)C(=O)[C@@]2(O)C(O)=C3C(=O)c4c(O)cccc4[C@@](C)(O)[C@H]3C[C@@H]12 [TETRACYCLINE]
MIC [1]: 0.12 µg/mL (≈ 0.27 µM)
MIC [17]: 8 µg/mL (≈ 18 µM)
MIC [18]: 0.5 µg/mL (≈ 1.13 µM)
MIC [3]: 8 µg/mL (≈ 18 µM)

CCCCCCCCCCCCNC(=O)CN(NC(=O)C(C)(C)C)C(=O)CN.Cl
Activity [19]: Active
Activity [20]: 0.25 min⁻¹
HC50 at 1 h [4]: 394 µg/mL
MIC [5]: 4 µg/mL
MIC [6]: 8 µg/mL
Activity [21]: 0.24 min⁻¹
MIC [7]: 8 µg/mL
Activity [22]: 0.31 min⁻¹
Activity [8]: Active
MIC [2]: 4 µg/mL
Activity [23]: Active
MIC [9]: 8 µg/mL
Activity [24]: 0.22 min⁻¹
MIC [10]: 8 µg/mL
selectivity ratio [11]: 99
Retention_time [12]: 19.8 min
selectivity ratio [13]: 99
Activity [25]: Active
Activity [26]: Active
MIC [14]: 16 µg/mL
selectivity ratio [15]: 49
selectivity ratio [16]: 49

GENTAMICIN
MIC [1]: 0.12 µg/mL
MIC [6]: 128 µg/mL
MIC [18]: 0.25 µg/mL
MIC [3]: 4 µg/mL

CCCCCCCCNC(=O)CN(NC(=O)CCCCCCC)C(=O)CN.Cl
HC50 at 1 h [4]: 131 µg/mL
MIC [5]: 16 µg/mL
MIC [7]: 32 µg/mL
Stabilty [27]: Stable
Activity [8]: Active
MIC [9]: 16 µg/mL
MIC [10]: 16 µg/mL
selectivity ratio [11]: 8.2
Retention_time [12]: 17.8 min
MIC [14]: 32 µg/mL
Stabilty [28]: Stable
selectivity ratio [16]: 8.2
Stabilty [29]: Stable

CCCCCCCC(=O)NN(CC(=O)NCCC)C(=O)CN.Cl
HC50 at 1 h [4]: 433 µg/mL
MIC [5]: 1020 µg/mL
MIC [7]: 1020 µg/mL
MIC [9]: 1020 µg/mL
MIC [10]: 1020 µg/mL
selectivity ratio [11]: 0.4
Retention_time [12]: 5.2 min
MIC [14]: 2050 µg/mL
selectivity ratio [16]: 0.4

CCCCCCCCCCCCNC(=O)CN(NC(C)=O)C(=O)CN.Cl
HC50 at 1 h [4]: 127 µg/mL
MIC [5]: 64 µg/mL
MIC [7]: 32 µg/mL
MIC [9]: 32 µg/mL
MIC [10]: 64 µg/mL
selectivity ratio [11]: 2
Retention_time [12]: 17.5 min
MIC [14]: 64 µg/mL
selectivity ratio [16]: 2

CCCNC(=O)CN(NC(=O)OCc1ccccc1)C(=O)CN.Cl
HC50 at 1 h [4]: 775 µg/mL
MIC [5]: 512 µg/mL
MIC [7]: 1020 µg/mL
MIC [9]: 512 µg/mL
MIC [10]: 512 µg/mL
selectivity ratio [11]: 1.5
Retention_time [12]: 3.4 min
MIC [14]: 512 µg/mL
selectivity ratio [16]: 1.5

CCCCCCCCNC(=O)CN(NC(=O)c1ccccc1)C(=O)CN.Cl
HC50 at 1 h [4]: 368 µg/mL
MIC [5]: 128 µg/mL
MIC [7]: 128 µg/mL
MIC [9]: 128 µg/mL
MIC [10]: 128 µg/mL
selectivity ratio [11]: 2.9
Retention_time [12]: 12.3 min
MIC [14]: 128 µg/mL
selectivity ratio [16]: 2.9

H-GIGKFLKKAKKFGKAFVKILKK-NH2 [PEXIGANAN]
MIC [30]: 64 µg/mL
MIC [31]: 16 µg/mL
MIC [32]: 8 µg/mL
